Only some compounds are listed: those with a hit (about 2.4% of all), similar ones and a draw of the others.
AP complement: alternative pathway complement inhibition, orthogonal assay; Human serum alternative complement pathway, LPS-coated ELISA, C3 deposition; tested in compound mixtures; inhibition, % at 5 µM; 62,000 compounds, 0.08% hits; AID 1235;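 active means inhibition above 30% in each of the two pooled mixtures holding the compound, so the lower value exceeds 30%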;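 further: 0% = serum in Mg-EGTA without compound and 100% = EDTA serum blank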
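Medium: diluted human serum in Mg2+-EGTA GVB++. Assay system: human serum complement alternative pathway, C3 deposition onto LPS. Also added: Plate-bound LPS. Technique: Anti-C3 ELISA, OD 450 nm. Measure: percent inhibition. Incubation: 1 h at 37 °C. Dosing: 5 µM each compound, pools of ten, 50 µM per pool.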
MMP-13 inhibitor: inhibitors of human MMP13 | MMP-13 fTHP FRET cleavage, Mca fluorescence | inhibition, % at 4 µM | 65,000 compounds, 0.07% hits;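 active means inhibition above the mean of compound-free control plate wells plus 3 SD, cut at about 14% in these data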;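 further: 0% = DMSO wells and 100% = wells with reference MMP-13 inhibitor after basal subtraction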
E coli RNAP: Escherichia coli RNA polymerase inhibition; P0A8V2; E. coli RNA polymerase, fluorescence transcription assay; inhibition, %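 (tested at 10 µM)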; 62,000 compounds, 0.2% hits; AID 559; in the data active means inhibition above about 20%;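 further: 0% = enzyme without compound and 100% = no enzyme blank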
SF-1 act: SF-1 (human) activation; activation, % at 10 µM; CHO-K1 Gal4-SF-1 LBD luciferase reporter; % increase over DMSO SF-1-specific signal; 65,000 compounds, 1.9% hits; AID 522; Q13285;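 active means activation above the mean activation of all tested compounds plus 3 SD, cut at about 50% in these data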
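Assay system: CHO-K1 cells co-transfected with Gal4 DBD–human SF-1 LBD, 5xGal4 luciferase reporter; doses: 10 µM only; incubation: 20 h compound exposure at 37 °C after 1 h cell settling; signal: luciferase light emission; evaluation: percent activation versus DMSO; repeats: one test per compound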
RORA act: RORA (human) activation | CHO-K1 Gal4-RORA LBD luciferase reporter, luminescence; percent increase over mock-subtracted basal signal | activation, % at 10 µM | 65,000 compounds, 1.5% hits | AID 560;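 active means activation above the mean of all tested compounds plus 3 SD, cut at about 49% in these data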;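 further: 0% = DMSO-treated RORA cells and 100% = added signal equal to DMSO minus mock-transfected cells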
HePTP inh: human HePTP phosphatase inhibition; P35236; recombinant HePTP phosphatase activity, OD absorbance; inhibition, % at 20 µM; 110,000 compounds, 0.64% hits; in the data active means inhibition above about 50%;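 further: plate controls were vehicle for no effect and reference inhibitor for full effect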
Target sequence (P35236 whole entry, looked up): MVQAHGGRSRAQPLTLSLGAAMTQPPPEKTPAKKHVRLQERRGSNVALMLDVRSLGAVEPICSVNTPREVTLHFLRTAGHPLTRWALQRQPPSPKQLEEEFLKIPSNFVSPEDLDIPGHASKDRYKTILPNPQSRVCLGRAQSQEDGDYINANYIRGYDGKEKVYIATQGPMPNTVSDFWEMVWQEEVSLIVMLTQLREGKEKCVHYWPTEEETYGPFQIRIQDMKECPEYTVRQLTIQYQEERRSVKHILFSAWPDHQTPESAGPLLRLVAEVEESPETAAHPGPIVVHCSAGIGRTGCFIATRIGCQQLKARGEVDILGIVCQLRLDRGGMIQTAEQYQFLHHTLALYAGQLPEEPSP
Active calls of the source: *; x = no result given; ! = not active in a repeat.

SMILES | AP complement | MMP-13 inhibitor | E coli RNAP | SF-1 act | RORA act | HePTP inh
OCCOCCNc1ncnc2c1cnn2-c1ccccc1 | x | -24 | 6 | 46 | -5 | 5
CC(C(=O)O)N1C(=O)/C(=C/c2ccc(C(=O)O)cc2)SC1=S (configuration not stated) | x | x | x | x | x | -25
O=C(CSc1ncccn1)N/N=C/c1ccccc1Cl | x | x | x | x | x | 7
O=C(c1cc(-c2ccc(Cl)c(Cl)c2)on1)N1CCCC1 | 13 | 4 | 1 | 46 | 60* | -6
Cc1ccc(OCc2nc(-c3ccccc3)no2)c(C)c1 | 8 | 3 | 4 | 59* | 40 | 10
O=C(Nc1nc(-c2ccc3c(c2)OCO3)cs1)C1CC1 | 9 | 6 | 5 | 51* | 72* | -4
COc1ccc(CNC(=O)NC2CCCCC2)cc1 | -3 | 7 | 7 | 50* | 4 | -4
CC(=O)NS(=O)(=O)c1ccc(NC(=O)c2cc([N+](=O)[O-])ccc2Cl)cc1 | x | x | x | x | x | 2
CC(C)C(=O)Nc1ccc(NC(=O)c2cc3ccccc3o2)cc1 | 4 | 5 | 4 | 24 | 59* | 9
CCN(C(=O)COC(=O)c1cc(C)n(-c2ccc(F)cc2)c1C)C1CCS(=O)(=O)C1 (configuration not stated) | 8 | -4 | 10 | -3 | 2 | 5
CCc1ccc(NC(=O)c2cc(C)on2)cc1 | 7 | -4 | 8 | 31 | 12 | 3
CCN(C(=O)Cc1ccc(Cl)cc1)c1ccccc1C | x | x | x | x | x | 3
O=C(c1cc2ccccc2o1)c1nc2c(n1O)CCCCC2 | -7 | 5 | -1 | 44 | 56* | -10
CCCn1nnc(NC(=O)c2cc3ccccc3o2)n1 | 0 | 0 | 6 | 20 | 49* | 10
O=C(Nc1cccc(Oc2ccc(C(=O)O)c(C(=O)O)c2)c1)c1ccc(-c2ccccc2)cc1 | x | x | x | x | x | 102*
CCOC(=O)c1ccc(NC(=O)N(CC)CC)cc1 | -1 | -2 | -2 | 63* | 43 | 8
Cc1c(C(=O)N2CCCCCC2)oc2ccccc12 | 15 | 0 | 8 | -3 | -5 | 7
CN(C)c1ccc(/C=C/c2ccncc2)cc1 | -12 | 1 | -11 | 20 | 73* | -3
c1cncc(-c2nnc(-c3ccco3)o2)c1 | 1 | -76 | 9 | 14 | 15 | 0
Cc1cnn(C(=S)NCCc2ccccc2)c1 | 0 | 0 | 10 | 53* | 27 | 13
CCOC(=O)c1sc(=NC(=O)c2cccc(OC)c2)n(C)c1C | 25 | 3 | 4 | 57* | 33 | 2
Oc1ccc(-c2nc3cnccn3c2Nc2ccc3c(c2)OCCO3)cc1 | 14 | -4 | -1 | 27 | 53* | 8
Cc1ccc2nc(NC(=O)C3CCCO3)sc2c1 (configuration not stated) | x | x | x | x | x | 5
CCCCN(CCCC)C(=O)c1cccc([N+](=O)[O-])c1 | x | x | x | x | x | -1
O=c1c(-c2ccc(F)cc2)coc2cc(O)ccc12 | -7 | -19 | x | 63* | 84* | -10
SMILES | AP complement | MMP-13 inhibitor | E coli RNAP | SF-1 act | RORA act | HePTP inh
COc1ccc(CNC(=O)C(=O)Nc2ccc(Cl)c(C(F)(F)F)c2)cc1 | x | x | x | x | x | -6
O=C(O)c1ccc(CN2CCOCC2)cc1 | x | x | x | x | x | -8
O=C1OC(c2ccccc2Br)=N/C1=C\c1cccs1 | x | x | x | x | x | 9
COc1cccc(-c2nnc(NC(=O)C3CCCCC3)o2)c1 | 10 | 0 | 8 | 19 | 4 | 2
CSC(=NSc1ccc([N+](=O)[O-])cc1)SC | x | x | x | x | x | 0
Cc1nnc(NC(=O)Nc2cccc(Cl)c2)s1 | 5 | -3 | 7 | 35 | 4 | 1
Clc1ccc(-c2nnc(-c3ccco3)o2)cc1 | 11 | -88 | -10 | 35 | 50* | -14
COc1ccc(OC)c(C2C(C(=O)/C=C/c3ccccc3)=C(O)C(=O)N2CCCCCC(=O)O)c1 (configuration not stated) | x | x | x | x | x | 78*
CCCC(=O)Nc1ccc2oc(-c3ccc(OC)c(Br)c3)nc2c1 | -5 | -236 | 9 | 62* | 80* | 8
c1ccc(NC2=Nc3ccccc3CCC2)cc1 | x | x | x | x | x | -7
O=C1NN(c2ccc(I)cc2)C(=O)/C1=C\c1ccccc1O | x | x | x | x | x | 92*
Cc1cc2nc(-c3cc(NC(=O)c4ccco4)ccc3Cl)oc2cc1C | x | x | x | x | x | 15
CCOC(=O)CNC(=O)c1cc(-c2ccc3c(c2)OCCO3)oc1C | 14 | 5 | 3 | -7 | -10 | -10
Cc1ccc(/C(O)=C2\C(=O)C(=O)N(c3nccs3)C2c2cccs2)cc1 (configuration not stated) | x | x | x | x | x | 5
CC(C)Oc1ccc(C2CC(=O)NC3=C2C(=O)CCC3)cc1 (configuration not stated) | 8 | 0 | 22* | -15 | -22 | 4
CCc1ccc(C(=O)N2CCCC2)s1 | -12 | 4 | 3 | 11 | -6 | -8
O=c1oc2ccccc2n1CSc1nc2ccccc2s1 | 1 | -2 | 15 | 52* | 66* | -10

Bioassay records deposited in PubChem by several laboratories.
